B1: Osa-1-4 twister ribozyme (parent)
chain: CCGCCUAACACUGCCAAUGCCGGUCCCAAGCCCGGAUAAAAGUGGAGGGGGCGG

Variants of: B1
Test: self-cleavage, relative activity (ratio to wild type); higher = more cleavage; co-transcriptional
Summary of the method: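 A DNA template was synthesised for a 54-nucleotide twister ribozyme from Oryza sativa, with 97 % wild-type base and 1 % of each other base at each of the 48 positions downstream of the cleavage site. The ribozyme cleaved itself co-transcriptionally during 2 h of in vitro transcription at 37 °C. Reverse transcription with a template-switching oligonucleotide, PCR amplification and deep sequencing followed, and cleavage status came from reads with or without upstream sequence. Relative activity is the fraction cleaved normalised to wild type.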

Variant	self-cleavage
CCGCCUAACGCUGCCAAUGCCGGUCCCAAGCCCGGAUAAAAGUGGAGGGGGCGG [A10G]	0.91
CCGCCUAACGCUGCCAAUGCCGGUCCCCAGCCCGGAUAAAAGUGGAGGGGGCGG [A10G A28C]	0.63
CCGCCUAACGCUGCCAAUGCCGGUCCCGAGCCCGGAUAAAAGUGGAGGGGGCGG [A10G A28G]	0.15
CCGCCUAACGCUGCCAAUGCCGGUCCCUAGCCCGGAUAAAAGUGGAGGGGGCGG [A10G A28U]	0.43
CCGCCUAGCGCUGCCAAUGCCGGUCCCAAGCCCGGAUAAAAGUGGAGGGGGCGG [A10G A8G]	0.49
CCGCCUACCGCUGCCAAUGCCGGUCCCAAGCCCGGAUAAAAGUGGAGGGGGCGG [A10G A8C]	0.13
CCGCCUAUCGCUGCCAAUGCCGGUCCCAAGCCCGGAUAAAAGUGGAGGGGGCGG [A10G A8U]	0.12
CCGCCUAAUGCUGCCAAUGCCGGUCCCAAGCCCGGAUAAAAGUGGAGGGGGCGG [A10G C9U]	0.77
CCGCCUAAGGCUGCCAAUGCCGGUCCCAAGCCCGGAUAAAAGUGGAGGGGGCGG [A10G C9G]	0.41
CCGCCUAAAGCUGCCAAUGCCGGUCCCAAGCCCGGAUAAAAGUGGAGGGGGCGG [A10G C9A]	0.57
CCGCCUAACGCUGCCAAUGCCGGUCCCAAGCCCGGUUAAAAGUGGAGGGGGCGG [A10G A36U]	0.94
CCGCCUAACGCUGCCAAUGCCGGUCCCAAGCCCGGCUAAAAGUGGAGGGGGCGG [A10G A36C]	0.26
CCGCCUAACGCUGCCAAUGCCGGUCCCAAGCCCGGGUAAAAGUGGAGGGGGCGG [A10G A36G]	0.86
CCGCCUAACGUUGCCAAUGCCGGUCCCAAGCCCGGAUAAAAGUGGAGGGGGCGG [A10G C11U]	0.8
CCGCCUAACGAUGCCAAUGCCGGUCCCAAGCCCGGAUAAAAGUGGAGGGGGCGG [A10G C11A]	0.38
CCGCCUAACGGUGCCAAUGCCGGUCCCAAGCCCGGAUAAAAGUGGAGGGGGCGG [A10G C11G]	0.12
CCGCCUAACGCUGUCAAUGCCGGUCCCAAGCCCGGAUAAAAGUGGAGGGGGCGG [A10G C14U]	0.28
CCGCCUAACGCUGGCAAUGCCGGUCCCAAGCCCGGAUAAAAGUGGAGGGGGCGG [A10G C14G]	0.16
CCGCCUAACGCUGACAAUGCCGGUCCCAAGCCCGGAUAAAAGUGGAGGGGGCGG [A10G C14A]	0.11
CCGCCUAACGCUGCGAAUGCCGGUCCCAAGCCCGGAUAAAAGUGGAGGGGGCGG [A10G C15G]	0.2
CCGCCUAACGCUGCAAAUGCCGGUCCCAAGCCCGGAUAAAAGUGGAGGGGGCGG [A10G C15A]	0.17
CCGCCUAACGCUGCCAAUGCCGGUCCCAAGCCCGGAUGAAAGUGGAGGGGGCGG [A10G A38G]	0.88
CCGCCUAACGCUGCCAAUGCCGGUCCCAAGCCCGGAUCAAAGUGGAGGGGGCGG [A10G A38C]	0.91
CCGCCUAACGCUGCCAAUGCCGGUCCCAAGCCCGGAUUAAAGUGGAGGGGGCGG [A10G A38U]	0.8
CCGCCUCACGCUGCCAAUGCCGGUCCCAAGCCCGGAUAAAAGUGGAGGGGGCGG [A10G A7C]	0.06

Variant	self-cleavage
CCGCCUUACGCUGCCAAUGCCGGUCCCAAGCCCGGAUAAAAGUGGAGGGGGCGG [A10G A7U]	0.09
CCGCCUGACGCUGCCAAUGCCGGUCCCAAGCCCGGAUAAAAGUGGAGGGGGCGG [A10G A7G]	0.39
CCGCCUAACGCUGCCAAUGCCGGUCCCAAGCCCGGAUACAAGUGGAGGGGGCGG [A10G A39C]	0.61
CCGCCUAACGCUGCCAAUGCCGGUCCCAAGCCCGGAUAGAAGUGGAGGGGGCGG [A10G A39G]	0.82
CCGCCUAACGCUGCCAAUGCCGGUCCCAAGCCCGGAUAUAAGUGGAGGGGGCGG [A10G A39U]	0.69
CCGCCUAACCCUGCCAAUGCCGGUCCCAAGCCCGGAUAAAAGGGGAGGGGGCGG [A10C U43G]	0.64
CCGCCUAACGCUGCCAAUGCCGGUCCCAAGCCCGGAUAAACGUGGAGGGGGCGG [A10G A41C]	0.39
CCGCCUAACGCUGCCAAUGCCGGUCCCAAGCCCGGAUAAAUGUGGAGGGGGCGG [A10G A41U]	0.76
CCGCCUAACGCUGCCAAUGCCGGUCCCAAGCCCGGAUAAAGGUGGAGGGGGCGG [A10G A41G]	0.2
CCGCCUAACGCUGCCAAUGCCGGUCCCACGCCCGGAUAAAAGUGGAGGGGGCGG [A10G A29C]	0.05
CCGCCUAACGCUGCCAAUGCCGGUCCCAUGCCCGGAUAAAAGUGGAGGGGGCGG [A10G A29U]	0.07
CCGCCUAACGCUGCCAAUGCCGGUCCCAGGCCCGGAUAAAAGUGGAGGGGGCGG [A10G A29G]	0.09
CCGCCUAACGCUGCCAAUGCCGGUCCCAAGCCCGGAUAAGAGUGGAGGGGGCGG [A10G A40G]	0.34
CCGCCUAACGCUGCCAAUGCCGGUCCCAAGCCCGGAUAAUAGUGGAGGGGGCGG [A10G A40U]	0.27
CCGCCUAACGCUGCCAAUGCCGGUCCCAAGCCCGGAUAACAGUGGAGGGGGCGG [A10G A40C]	0.08
CCGCCUAACGCUGCCAAUGCCGGUCCCAAGCCCGGAUAAAAGUGGGGGGGGCGG [A10G A46G]	0.08
CCGCCUAACGCUGCCAAUGCCGGUCCCAAGCCCGGAUAAAAGUGGUGGGGGCGG [A10G A46U]	0.11
CCGCCUAACGCUGCCAAUGCCGGUCCCAAGCCCGGAUAAAAGUGGCGGGGGCGG [A10G A46C]	0.06
CCGCCUAACGCUGCCAUUGCCGGUCCCAAGCCCGGAUAAAAGUGGAGGGGGCGG [A10G A17U]	0.85
CCGCCUAACGCUGCCACUGCCGGUCCCAAGCCCGGAUAAAAGUGGAGGGGGCGG [A10G A17C]	0.44
CCGCCUAACGCUGCCAGUGCCGGUCCCAAGCCCGGAUAAAAGUGGAGGGGGCGG [A10G A17G]	0.64
CCGCCUAACGCUGCCGAUGCCGGUCCCAAGCCCGGAUAAAAGUGGAGGGGGCGG [A10G A16G]	0.89
CCGCCUAACGCUGCCUAUGCCGGUCCCAAGCCCGGAUAAAAGUGGAGGGGGCGG [A10G A16U]	0.61
CCGCCUAACGCUGCCCAUGCCGGUCCCAAGCCCGGAUAAAAGUGGAGGGGGCGG [A10G A16C]	0.27

From the RNAGym collection of RNA variant scans (doi:10.1002/anie.201605470)
